UCH37 inh = human UCH37 deubiquitinating enzyme inhibition; purified proteasome/UCH37, Ub-AMC cleavage fluorescence; inhibition, % (no concentration beside the values); AID 588478; hit rate 0.33% among 330,000; Q9Y5K5;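 active = mean inhibition over replicate wells above about 20%, limit read from the data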;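 note: 0% = compound-free wells with enzyme and 100% = wells lacking proteasome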
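Material: human UCH37 enzyme supplied as purified proteasome complex. Measure: % inhibition of Ub-AMC cleavage fluorescence. Medium: pH 7.4 Tris-HCl (50 mM) with ovalbumin, ATP-MgCl2, DTT. Times: 30 min preincubation with enzyme, 25 min cleavage at room temperature. Detection: AMC fluorescence intensity at 355/460 nm.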
Fh CTSL1 inh = blocks F. hepatica cathepsin L1 in PFM18AAP counter-screen | recombinant F. hepatica cathepsin L1, Z-Leu-Arg-MCA fluorescence | inhibition, % at 5.96 µM | hit rate 0.49% among 300,000 | AID 1906;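 active = inhibition above the mean of all tested compounds plus 3 SD, set per screening campaign, cut at about 17% in these data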;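 note: 0% = plate median of test compound wells and 100% = 1 µM Z-Phe-Ala-diazomethylketone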
DAGLB inh = blocks human DAGLB lipase activity; hit rate 0.059% among 340,000; HEK293T DAGLB membrane lysate, EnzChek fluorogenic substrate; inhibition, % at 5.17 µM; AID 504411; in the data active = inhibition above about 34%;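 note: 0% = enzyme with vehicle and 100% = wells lacking enzyme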
Target sequence (Q8NCG7 whole entry, looked up): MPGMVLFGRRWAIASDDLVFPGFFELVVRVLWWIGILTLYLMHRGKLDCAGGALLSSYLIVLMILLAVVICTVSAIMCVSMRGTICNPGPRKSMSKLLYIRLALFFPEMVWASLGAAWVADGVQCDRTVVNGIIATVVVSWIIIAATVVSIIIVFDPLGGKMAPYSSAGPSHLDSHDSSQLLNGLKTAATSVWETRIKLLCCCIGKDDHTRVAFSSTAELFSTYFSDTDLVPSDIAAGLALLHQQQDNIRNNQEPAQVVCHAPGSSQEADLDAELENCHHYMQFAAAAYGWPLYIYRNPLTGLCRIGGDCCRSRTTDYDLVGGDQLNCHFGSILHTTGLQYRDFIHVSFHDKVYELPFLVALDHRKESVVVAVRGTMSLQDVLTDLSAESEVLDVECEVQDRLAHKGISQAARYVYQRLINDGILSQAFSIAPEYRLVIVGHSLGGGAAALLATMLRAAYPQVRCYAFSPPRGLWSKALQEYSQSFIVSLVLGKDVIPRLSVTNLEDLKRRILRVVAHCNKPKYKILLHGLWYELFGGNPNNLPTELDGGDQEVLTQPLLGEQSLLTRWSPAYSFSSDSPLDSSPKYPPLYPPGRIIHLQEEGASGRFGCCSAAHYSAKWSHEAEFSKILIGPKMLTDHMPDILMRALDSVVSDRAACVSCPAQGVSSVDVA
CendR NRP1 mod = alters CendR peptide binding to human NRP-1. O14786. FAM-RPARPAR peptide binding to NRP-1, fluorescence polarization. inhibition, % at 25 µM. hit rate 0.85% among 360,000;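 active = inhibition or corrected inhibition above about 18%, plus a signal ratio from 0.5 to 1.5, limit read from the data, passing the limit was not always enough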
MT1-MMP act inh = blocks activation of human MT1-MMP | hit rate 0.061% among 360,000 | HT1080 RFP-PRO-GFP cells, GFP/RFP ratio fluorescence, overnight; percent of plate control window, DMSO zero | GFP/RFP ratio change, % at 20 µM | AID 651647;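 active = GFP/RFP ratio change of at least 30% with cell ATP level not reduced by more than half and red fluorescence within 50% of control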
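Assay system: HT1080 RFP-PRO-GFP cells. Benchmarks: DMSO vehicle wells and RFP-L50D-GFP reporter cell wells. Times: overnight cell settling, then overnight compound exposure, 37 °C, 5% CO2. Compound: 20 µM single dose, 1% DMSO. Read-out basis: GFP/RFP fluorescence ratio.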
An asterisk follows results filed as active; . = no result given; ! = not confirmed by another sample. This is a sample that favours compounds with a hit; in the whole collection about 1.5% have one here.

SMILES	UCH37 inh	Fh CTSL1 inh	DAGLB inh	CendR NRP1 mod	MT1-MMP act inh
Cc1cccc(N2C(=O)/C(=C/c3ccc(N4CCN(C)CC4)o3)C(=O)NC2=S)c1C	22*	-1	-3	126	-14
COc1cc2c(cc1O)[C@@H]1Cc3ccc(OC)c(O)c3CN1CC2	2	65*	-1	11	1
CC(C)(C)n1cc(C(=O)c2ccccc2)cc1-c1ccccc1	5	-3	-8	21*	-2
CCCCC(=NO)c1c(C)[nH]c2ccccc12	-1	.	.	.	.
CCCCCC(=NO)c1c[nH]c2ccccc12	5	.	.	.	.
CCOc1cc(C=C2C(=O)NC(=O)NC2=O)cc([N+](=O)[O-])c1O	26*	-1	.	.	.
CC(CCc1c[nH]c2ccccc12)=NO	1	.	.	.	.
CN1CCc2cc(O)cc3c2[C@H]1Cc1ccc(O)c(O)c1-3	-1	-5	-1	2	4
CC(=O)N(C)CC#CCN1CCC(O)CC1	0	1	-3	37*	-3
Cc1ccc2c(c1Cl)NC(C(=O)O)C1CC(Sc3ccccc3[N+](=O)[O-])C(Cl)C21 (stereo not drawn)	6	7	14	8	3
COC(=O)c1cc(C(O)(C(=O)OC)C(F)(F)F)c(N=CN(C)C)s1 (stereo not drawn)	8	.	.	.	.
O=S(=O)(NC1CCCCCCC1)OCC(Cl)(Cl)Cl	1	0	-8	22*	5
COc1ccc(OCC(=O)N2CCN(C/C=C/c3ccccc3)CC2)cc1	4	17*	2	3	2
CCN1CCN(S(=O)(=O)c2ccc(Cl)nc2)CC1	-1	-4	3	28*	-9
C[C@H]1CCCC(=O)CCCC=Cc2cc(O)cc(O)c2C(=O)O1	5	.	.	.	.
COC(=O)C1=C(c2ccc(C(C)=O)cc2)C[C@@H]2CC[C@H]1N2C(=O)N1CCC(O)CC1	-1	.	-3	29*	2
C#C[C@@]1(O)CCC2C3CCC4=CC(=NOCC(=O)NC(CCC(N)=O)C(=O)O)CC[C@]4(C)C3CC[C@@]21C (stereo partly drawn)	0	.	.	.	.
CNC(=O)Oc1cccc(-c2cn3cc(OC(=O)NC)ccc3n2)c1	-49	0	-2	-7	.
CCOC(=O)c1ccccc1C(=O)OCC	1	-2	2	44*	-10
COc1ccc(C(O)c2cc(OC)ccc2OP(=O)(N(C)C)N(C)C)cc1 (stereo not drawn)	2	-5	3	17	0
CNC(=O)Oc1ccc2c(c1)C(=O)c1ccccc1CO2	-3	21*	-1	-7	5
COc1ccccc1C=NN=C(N)N[N+](=O)[O-]	13	.	.	.	.
CN1C(=O)NC(=O)/C(=C/c2ccc([N+](=O)[O-])o2)C1=O	22*	-3	.	.	.
O=C(COc1ccccc1)N1CCN(C/C=C/c2ccccc2)CC1	1	-3	-1	15	1
COc1ccc(N=Nc2c(O)[nH]c(=S)[nH]c2=O)cc1	21*	11	6	-70	3
SMILES	UCH37 inh	Fh CTSL1 inh	DAGLB inh	CendR NRP1 mod	MT1-MMP act inh
CN(C)C(=O)ON=C(N)COc1ccc(C(C)(C)C)cc1	1	.	.	.	.
COC(=O)C1=C(c2ccc(F)cc2F)C[C@@H]2CC[C@H]1N2C(=O)N1CCCC1	-1	.	1	28*	2
CCN(CC)C(=O)c1ccc2c(c1)C1C=CCC1C(C(=O)O)N2 (stereo not drawn)	.	.	1	45*	20
CC(CC(c1ccccc1)c1c(O)c2ccccc2oc1=O)=NNc1ccc([N+](=O)[O-])cc1[N+](=O)[O-] (stereo not drawn)	10	.	.	.	.
Oc1cc2c(cc1CN1CCN(c3ccccc3)CC1)CCC2	2	-1	-6	-4	0
COc1cc(CC2C(=O)N(C)C(=O)N(C)C2=O)ccc1OCc1ccccc1	24*	-2	2	-7	0
COc1ccc(OC(=O)N(C)C)c(CN(C)C)c1	3	-1	0	27*	1
CCN(CC)c1ccc(C=Nc2sc3c(c2C#N)C2CCN3CC2)c(O)c1	8	.	.	.	.
COc1ccc(C(=O)C(C)(C)NO)cc1	2	-1	-1	29*	5

Compound activity: PubChem, several laboratories
